The results in this text go back to ChEMBL document CHEMBL1138743, “Discovery of novel heteroarylazoles that are metabotropic glutamate subtype 5 receptor antagonists with anxiolytic activity” (J Med Chem, 2004).

pIC50, pKi: −log10 of the molar value. Where only a bound is given, the exact number is not on record here.

Data set [1] has as its target Metabotropic glutamate receptor 5 (Rattus norvegicus, UniProt P31424). Kind of data set: Displacement of [3H]3-methoxy-5-(pyridin-2-ylethynyl)pyridine from glutamate 5 receptor of rat cortical membranes. Format: cell membranes, Membrane. The gist of the method: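 Native mGlu5 in rat cortical membranes; displacement of bound [3H]-3-methoxy-5-(pyridin-2-ylethynyl)pyridine by test compound. Ki given as geometric mean with lower and upper limits and number of replicates.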

The target in data set [2] is Metabotropic glutamate receptor 5 (Homo sapiens, UniProt P41594). Kind of data set: Inhibitory concentration towards human glutamate receptor 5 in calcium flux assay. Type of data set: functional. A digest of the protocol:
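Ltk cells stably expressing human recombinant mGlu5; glutamate as agonist. Cytosolic Ca2+ changes read by fura-2 fluorescence in an automated format. IC50 given as geometric mean with limits and replicate number.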
In general terms: Calcium assays in cells follow changes in intracellular calcium, usually with a dye or a luminescent sensor.

A short description of data set [3]: Volume of distribution in rat. Format: ADME, organism-based. The conditions noted are these: in vivo. A digest of the protocol: (§1)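 Sprague-Dawley rats given 2 mg/kg iv (n = 2/group) and 10 mg/kg po (n = 3/group). Clearance, volume of distribution, half-life and oral bioavailability derived from plasma concentration profiles.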
The nature of data set [4]: Maximum concentration in rat when administered at 10 mg/kg perorally. Type of data set: ADME, organism-based. The arrangement: dose 10 mg/kg, route oral. The conditions noted are these: in vivo, po. The gist of the method:
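Sprague-Dawley rats dosed 10 mg/kg po (n = 3/group); maximum plasma concentration recorded.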

The nature of data set [5]: Bioavailability in rat. Type of data set: ADME, organism-based. The note with it: in vivo. A digest of the protocol:
as §1

A short description of data set [6]: Half life in rat. Type of data set: ADME. The conditions noted are these: in vivo. A digest of the protocol: as §1
Data set [7] can be described thus: Plasma clearance in rat. The note with it: read-out: Clp. Format: ADME, organism-based. A digest of the protocol:
as §1

Data set [8] has as its system Rattus norvegicus. Kind of data set: In vivo receptor occupancy was determined in rats administered intraperitoneally after 1 hr. Format: functional. The conditions noted are these: ip.
The nature of data set [9]: Brain level after 1 hr following 3 mg/kg dose administered intraperitoneally. Also on record: dose 3 mg/kg, route intraperitoneal. The note with it: rat, ip. Type of data set: ADME, organism-based. A digest of the protocol:
(§2)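 Rats given 3 mg/kg ip; plasma and brain concentrations measured at 1 h after dosing.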

The subject of data set [10] is Rattus norvegicus. Kind of data set: In vivo receptor occupancy was determined in rats administered perorally after 2 hr. Type of data set: functional. The conditions noted are these: po. The gist of the method: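 Sprague-Dawley rats dosed orally (n = 5–7/group); tail-vein radioligand given at Tmax, 2 h post-dose. Animals killed 1 min later and brain-bound tracer quantified. Occupancy ED50 from dose–response.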

Data set [11] in a line: Plasma level after 1 hr following 3 mg/kg dose administered intraperitoneally. Type of data set: ADME, organism-based. Also on record: dose 3 mg/kg, route intraperitoneal. The conditions noted are these: rat, ip, read-out: Plasma Level. The gist of the method:
as §2

Data set [12] concerns Rattus norvegicus. Kind of data set: In vivo receptor occupancy was determined in rats administered perorally after 30 min. Type of data set: functional. The conditions noted are these: po, 0.5 h.
A short description of data set [13]: Brain level after 1 hr following 10 mg/kg dose administered intraperitoneally. Type of data set: ADME, organism-based. Also on record: dose 10 mg/kg, route intraperitoneal. The note with it: rat, ip. A digest of the protocol: (§3)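 Rats given 10 mg/kg ip; plasma and brain concentrations measured at 1 h after dosing.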
Data set [14] has as its system Rattus norvegicus. Kind of data set: Blockage of fear-conditioning in rats determined in the fear-potentiated startle (FPS) model of anxiety administered perorally after 1 hr. Format: functional. The conditions noted are these: po. A digest of the protocol:
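Fear-potentiated startle in Wistar rats (n = 8/group), acute oral dosing, tested 1 h after administration. Startle amplitude compared in dark versus light; ED50 for blocking fear expression.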

The nature of data set [15]: Plasma level after 1 hr following 10 mg/kg dose administered intraperitoneally. Format: ADME, organism-based. The arrangement: dose 10 mg/kg, route intraperitoneal. The conditions noted are these: rat, ip, read-out: Plasma Level. The gist of the method:
as §3

Sequence of Metabotropic glutamate receptor 5 (Homo sapiens, UniProt P41594) (P41594 whole entry): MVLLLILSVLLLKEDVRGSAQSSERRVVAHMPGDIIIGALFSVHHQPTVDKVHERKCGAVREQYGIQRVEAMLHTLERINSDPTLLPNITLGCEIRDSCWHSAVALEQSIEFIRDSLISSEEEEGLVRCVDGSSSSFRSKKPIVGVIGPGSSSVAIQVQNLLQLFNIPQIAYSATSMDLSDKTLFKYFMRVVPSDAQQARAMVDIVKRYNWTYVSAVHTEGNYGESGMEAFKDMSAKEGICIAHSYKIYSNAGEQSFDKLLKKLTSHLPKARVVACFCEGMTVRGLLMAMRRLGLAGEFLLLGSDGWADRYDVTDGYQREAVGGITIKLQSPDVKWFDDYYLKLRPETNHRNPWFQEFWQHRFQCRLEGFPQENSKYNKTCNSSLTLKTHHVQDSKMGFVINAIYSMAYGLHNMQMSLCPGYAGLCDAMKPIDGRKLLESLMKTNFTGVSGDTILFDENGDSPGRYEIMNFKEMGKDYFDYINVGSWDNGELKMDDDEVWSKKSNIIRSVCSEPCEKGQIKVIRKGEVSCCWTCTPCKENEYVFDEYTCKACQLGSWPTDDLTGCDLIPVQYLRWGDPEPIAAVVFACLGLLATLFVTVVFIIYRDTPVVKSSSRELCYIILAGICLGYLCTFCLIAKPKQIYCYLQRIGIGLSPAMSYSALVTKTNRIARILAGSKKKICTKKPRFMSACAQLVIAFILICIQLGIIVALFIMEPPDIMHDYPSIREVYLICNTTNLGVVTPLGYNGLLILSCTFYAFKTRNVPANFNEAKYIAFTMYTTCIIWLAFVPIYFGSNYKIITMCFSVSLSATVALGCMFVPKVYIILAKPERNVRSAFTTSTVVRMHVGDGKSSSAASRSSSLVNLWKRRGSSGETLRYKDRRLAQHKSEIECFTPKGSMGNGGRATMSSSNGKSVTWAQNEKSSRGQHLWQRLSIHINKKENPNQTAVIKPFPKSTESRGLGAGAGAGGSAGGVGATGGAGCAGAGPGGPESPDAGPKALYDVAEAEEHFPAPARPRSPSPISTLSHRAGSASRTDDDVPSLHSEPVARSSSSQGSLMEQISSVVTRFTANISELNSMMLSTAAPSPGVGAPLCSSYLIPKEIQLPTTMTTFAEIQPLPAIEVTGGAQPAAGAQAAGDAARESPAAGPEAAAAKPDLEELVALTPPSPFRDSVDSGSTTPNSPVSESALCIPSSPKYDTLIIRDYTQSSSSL
Sequence of Metabotropic glutamate receptor 5 (Rattus norvegicus, UniProt P31424) (P31424 whole entry): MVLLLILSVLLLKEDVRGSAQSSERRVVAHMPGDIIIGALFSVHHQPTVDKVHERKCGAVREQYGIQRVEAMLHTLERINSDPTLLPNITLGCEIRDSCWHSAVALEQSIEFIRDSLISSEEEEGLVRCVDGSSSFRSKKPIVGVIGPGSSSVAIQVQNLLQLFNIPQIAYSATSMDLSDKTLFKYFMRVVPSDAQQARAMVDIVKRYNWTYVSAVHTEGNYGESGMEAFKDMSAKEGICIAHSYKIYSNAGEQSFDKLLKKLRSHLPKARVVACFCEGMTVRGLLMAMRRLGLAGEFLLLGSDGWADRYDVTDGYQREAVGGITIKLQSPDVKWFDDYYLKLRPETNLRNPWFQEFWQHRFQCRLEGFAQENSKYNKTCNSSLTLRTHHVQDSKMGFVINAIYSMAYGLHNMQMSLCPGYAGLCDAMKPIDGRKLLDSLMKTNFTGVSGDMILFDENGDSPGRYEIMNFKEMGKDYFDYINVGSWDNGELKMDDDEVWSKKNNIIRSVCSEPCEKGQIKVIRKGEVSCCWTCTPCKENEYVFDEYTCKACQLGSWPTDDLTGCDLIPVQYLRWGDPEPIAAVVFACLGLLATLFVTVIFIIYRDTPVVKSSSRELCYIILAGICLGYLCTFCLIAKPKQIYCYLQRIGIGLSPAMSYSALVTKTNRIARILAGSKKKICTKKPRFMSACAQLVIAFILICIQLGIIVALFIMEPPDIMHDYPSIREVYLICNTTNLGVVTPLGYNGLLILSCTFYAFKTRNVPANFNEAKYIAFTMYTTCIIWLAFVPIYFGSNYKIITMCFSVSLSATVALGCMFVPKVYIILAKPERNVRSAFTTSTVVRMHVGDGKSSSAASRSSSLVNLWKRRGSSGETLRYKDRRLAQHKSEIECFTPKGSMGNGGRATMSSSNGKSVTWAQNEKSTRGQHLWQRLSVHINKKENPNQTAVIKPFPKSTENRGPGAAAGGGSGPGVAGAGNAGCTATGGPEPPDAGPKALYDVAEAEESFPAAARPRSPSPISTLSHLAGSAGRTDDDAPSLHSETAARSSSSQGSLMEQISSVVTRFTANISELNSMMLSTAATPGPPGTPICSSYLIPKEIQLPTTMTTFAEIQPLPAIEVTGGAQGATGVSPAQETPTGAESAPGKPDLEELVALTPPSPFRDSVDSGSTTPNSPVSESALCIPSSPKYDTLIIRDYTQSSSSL

A word on the pKi: it is the negative decadic logarithm of the Ki, by convention in mol/L. The low end stands for a large Ki, the high end for a small Ki. One may read the pIC50 as the negative decadic logarithm of the IC50, by convention in mol/L. `N#Cc1cccc(-n2ccc(-c3ccccn3)n2)c1`: the pKi in data set [1] was 6.28. Also, the pIC50 in [2] was 6.36.
In data set [1], `N#Cc1cccc(-c2ccn(-c3ccccn3)n2)c1` had a negative-log Ki (pKi) of less than 6.22. Besides, the pIC50 in data set [2] is 5.44.
Turning to `N#Cc1cccc(-c2cnn(-c3ccccn3)c2)c1`, in data set [1], the pKi was less than 6.20. The pIC50 in [2] is 6.05.
In the case of `N#Cc1cccc(-c2cn(-c3ccccn3)nn2)c1`, in data set [1], the negative logarithm of the Ki (pKi) is less than 6.20. In addition, the pIC50 in data set [2] is less than 5.00.
Turning to `N#Cc1cccc(-n2cc(-c3ccccn3)nn2)c1`, the negative-log Ki (pKi) in data set [1] was less than 6.22. For the same compound, the negative logarithm of the IC50 (pIC50) in data set [2] was 6.01.
Usually Vd stands for the apparent volume that relates the amount in the body to the concentration in plasma or blood. In general, Cmax refers to the highest concentration seen after dosing. Usually bioavailability stands for the share of a dose that reaches the circulation, judged against a reference dose that is usually intravenous. Read a low bioavailability as little systemic uptake. For orientation: half-life means how long it takes for the measured level to halve. Low values mean fast loss, high ones slow loss. In turn, `N#Cc1cccc(-c2cnn(-c3ccccn3)n2)c1` showed a Vd in [3] of 1 L/kg. Further, the negative-log Ki (pKi) in [1] is 6.70. Also, the pIC50 in data set [2] was 6.68. In data set [4], the Cmax is 2700 nM. Further, in data set [5], the bioavailability amounted to 13%. Besides, in data set [6], the half-life was 1.7 h. Moreover, the clearance in data set [7] is 15.1 mL/min/kg.
In data set [3], `N#Cc1cccc(-n2ncc(-c3ccccn3)n2)c1` registered a Vd of 1.1 L/kg. Also, the pKi in data set [1] was 6.52. Further, the pIC50 in data set [2] is 7.10. In data set [4], the peak concentration (Cmax) is 600 nM. In addition, in data set [5], the bioavailability came out at 3%. This compound had a half-life in data set [6] of 2.5 h. Further, the clearance in data set [7] was determined as 15.7 mL/min/kg.
For orientation: ED50 means the dose that gives a 50% effect, or the effect in half of the subjects. Turning to `N#Cc1cc(F)cc(-n2nnc(-c3ccccn3)n2)c1`, the Vd in [3] is 1.1 L/kg. The ED50 came to 1.3 mg/kg with Rattus norvegicus [8] and 3.6 mg/kg in the data set on Rattus norvegicus [10]. The compound further gave a pKi in data set [1] of 8.00. The concentration at 1 h stood at 2400 nM in data set [9] and 2700 nM in [11]. Besides, in data set [2], the negative-log IC50 (pIC50) is 8.40. For the same compound, the peak level in [4] (Cmax) was 2500 nM. The compound also displayed a bioavailability in [5] of 26%. The clearance in data set [7] was 16.9 mL/min/kg.
`N#Cc1cccc(-n2cc(-c3ccccn3)cn2)c1`: the distribution volume (Vd) in [3] stood at 3.7 L/kg. For the same compound, in data set [1], the negative-log Ki (pKi) is 6.60. The pIC50 in data set [2] was 6.85. For the same compound, in [4], the highest concentration (Cmax) worked out at 1200 nM. Besides, the bioavailability in [5] was found to be 3%. The half-life in [6] was 5.5 h. Further, the clearance in data set [7] was determined as 9.7 mL/min/kg.
Compound `N#Cc1cccc(-c2ncn(-c3ccccn3)n2)c1` gave a pKi in data set [1] of less than 6.22. Also, the negative logarithm of the IC50 (pIC50) in [2] is 5.21.
For `N#Cc1cccc(-n2cnc(-c3ccccn3)n2)c1`, the pKi in [1] was less than 6.22. In addition, in data set [2], the negative-log IC50 (pIC50) was 6.16.
As for `N#Cc1cccc(-c2ccn(-c3ccccn3)c2)c1`, the pKi in data set [1] is less than 6.22. In addition, the negative-log IC50 (pIC50) in data set [2] was 5.34.
Consider `N#Cc1cccc(-n2ccc(-c3ccccn3)c2)c1`, for which the Vd in data set [3] was determined as 3.6 L/kg. Also, the pKi in data set [1] is less than 6.22. Besides, the negative logarithm of the IC50 (pIC50) in data set [2] is 6.72. For the same compound, the peak level in data set [4] (Cmax) was 900 nM. Further, the bioavailability in data set [5] was found to be 4%. This compound also had a half-life in [6] of 1.7 h. The clearance in data set [7] worked out at 32.5 mL/min/kg.
The compound `N#Cc1cccc(-c2nc(-c3ccccn3)no2)c1` showed a pKi in data set [1] of 6.31.
Regarding `N#Cc1cccc(-c2cn(-c3ccccn3)cn2)c1`, in [1], the pKi was less than 6.22. Moreover, the negative logarithm of the IC50 (pIC50) in [2] was less than 5.00.
The corresponding values for `N#Cc1cccc(-n2cnc(-c3ccccn3)c2)c1` are less than 6.22 and 5.94.
As for `N#Cc1cccc(-n2nnc(-c3ccccn3)n2)c1`, the median effective dose (ED50) in the data set on Rattus norvegicus [12] was 3 mg/kg; in the data set on Rattus norvegicus [8], 3 mg/kg; in the data set with Rattus norvegicus [14] it was 5.4 mg/kg. In [1], the negative logarithm of the Ki (pKi) was 6.72. Also, the concentration at 1 h in [13] came out at 15300 nM; in data set [15] it was 10500 nM. Besides, the pIC50 in data set [2] was 7.15. The same compound gave a Cmax in data set [4] of 5800 nM. Also, the clearance in [7] was 32.9 mL/min/kg.
In [1], `N#Cc1cccc(-c2nnn(-c3ccccn3)n2)c1` showed a negative logarithm of the Ki (pKi) of 6.35. Besides, the pIC50 in data set [2] is 6.57.
